Assay results from PMC8713577 (ACS infectious diseases, 2021).
Converted amounts (≈) assume the structure as drawn. Like-named read-outs stand apart in the source and are kept apart here.

Legend:
[1] = tested on: S. aureus; test: MIC shift in 50% human serum; format: cell-based, Staphylococcus aureus
In short: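 The CLSI broth microdilution MIC in cation-adjusted Mueller-Hinton broth was repeated against S. aureus with 50% human serum (ultrafiltrate, 30K Dalton membrane-filtered, unspecified gender) in the medium. Testing was in biological triplicate.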

[2] = tested on: S. aureus ATCC 29213; test: Resistance frequency, large inoculum method; format: cell-based, Staphylococcus aureus; conditions: 2, 4, 8, 16, 32X the MIC
[3] = tested on: human foreskin fibroblast-1 cells (HFF-1); test: Cell viability, Alamar Blue, 72 h; format: cell-based
In short: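 HFF-1 fibroblasts were grown in DMEM with 15% fetal bovine serum, 100 μg/mL penicillin and 100 μg/mL streptomycin at 37 °C under 5% CO2. Cells were harvested, seeded and left to adhere. They were exposed to compounds in DMSO (1% final) for 72 h, and viability was then read by Alamar Blue. Raptinal (20 μM) served as the dead control.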

[4] = tested on: S. aureus ATCC 29213; test: MIC, CLSI broth microdilution; format: cell-based, Staphylococcus aureus; conditions: for antibacterial activity relative to FA: S. aureus ATCC 29213, MIC; for MIC fold worse than FA: S. aureus ATCC 29213
In short: (§1)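 Broth microdilution followed CLSI, in cation-adjusted Mueller-Hinton broth in round-bottom wells, run in biological triplicate. Reference strains came from ATCC.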

[5] = mouse, in vivo
[6] = tested on: S. aureus (FA-32X-B); test: Neutropenic thigh infection burden study, FA-resistant strain; format: in vivo, CD-1 mice; conditions: 50 mg/kg IP at 1, 2, 3 h postinfection, 8 h postinfection
[7] = human, in vivo; cited from earlier work
[8] = tested on: E. faecium ATCC 19434; test: MIC against sensitive E. faecium; format: cell-based, Enterococcus faecium
In short: as §1

[9] = tested on: S. aureus strains in the United States; conditions: analysis conducted in 2011; cited from earlier work
[10] = tested on: 29 clinical isolates of S. aureus; test: MIC against multidrug-resistant clinical isolates of S. aureus; format: cell-based, Staphylococcus aureus; conditions: 29 multidrug-resistant clinical isolates
[11] = tested on: clinical isolates of S. aureus / staphylococci resistant to FA; conditions: cited from earlier work
[12] = tested on: six clinical isolates of E. faecium (VRE); test: MIC against clinical isolates of E. faecium; format: cell-based, Enterococcus faecium; conditions: for activity against VRE clinical isolates: E. faecium clinical isolates with high levels of vancomycin resistance
[13] = tested on: strains of S. aureus ATCC 29213 resistant to FA-CP; test: MIC against FA-CP-resistant mutant strains; format: cell-based, Staphylococcus aureus
[14] = tested on: S. aureus ATCC BAA-1721; test: MIC against S. aureus strain harboring the fusC gene; format: cell-based, Staphylococcus aureus; conditions: S. aureus ATCC BAA-1721, fusC gene
[15] = tested on: FA-resistant strains of S. aureus ATCC 29213; format: cell-based, Staphylococcus aureus
[16] = Mouse maximum tolerated dose / tolerability

CC(=O)O[C@H]1C[C@@]2(C)[C@@H](C[C@@H](O)[C@H]3[C@@]4(C)CC[C@@H](O)[C@@H](C)[C@@H]4CC[C@@]32C)/C1=C(\CCC=C1CCOCC1)C(=O)O [compound 27]
shift in MIC in 50% human serum compared to FA [1]: very similar
resistance frequency relative to FA [2]: worse resistance frequency relative to FA
IC50 ([3]; HFF-1 cells, 72 h): > 50 µM
MIC ([4]; S. aureus ATCC 29213, CLSI): 0.125 µg/mL (≈ 0.224 µM)
antibacterial activity relative to FA [4]: equipotent activity to FA

CC(=O)OC1CC2(C)C(CC(=O)C3C4(C)CCC(O)C(C)C4CCC32C)C1=C(CCC=C(C)C)C(=O)O (stereo not shown) [compound 10]
MIC fold worse than FA [4]: 4–8 fold

CC(=O)O[C@H]1C[C@@]2(C)[C@@H](C[C@@H](O)[C@H]3[C@@]4(C)CC[C@@H](O)[C@@H](C)[C@@H]4CC[C@@]32C)/C1=C(\CCC=C(C)C)C(=O)O [sodium fusidate]
tolerability in mice, single dose ([5]; ip, 50 mg/kg): well tolerated

CC(=O)OC1CC2(C)C(CC(O)C3C4(C)CCC(O)C(C)C4CCC32C)C1C(CCCC(C)C)C(=O)O (stereo not shown) [compound 28]
antibacterial activity relative to FA [4]: modest decreases in potency relative to FA

CC(=O)O[C@H]1C[C@@]2(C)[C@@H](C[C@@H](O)[C@H]3[C@@]4(C)CC[C@@H](O)[C@@H](C)[C@@H]4CC[C@@]32C)/C1=C(\CCC=C(C)C)C(=O)O [FA, Fusidic acid, reference compound]
bacterial burden in thigh [6]: no efficacy
tolerability in mice, multiple doses [5]: well tolerated
Cmax [7]: greater than 130 μg/mL
half-life [7]: 10 to 14 h
MIC ([8]; Enterococcus faecium, ATCC19434): 2 µg/mL (≈ 3.87 µM)
S. aureus strains susceptible to FA [9]: 99.7%
activity against clinical isolates of S. aureus [10]: no cross-resistance with vancomycin and retained potent activity
increase in MIC upon resistance ([11]; L461K mutation): > 2048 fold
MIC ([11]; S. aureus clinical strains with EF-G L461K mutation): > 256 µg/mL
MIC ([11]; five S. aureus clinical isolates with EF-G V90I, H457Q, L461K, A655V): > 256 µg/mL
MIC range ([11]; staphylococcal clinical isolates that carry the fusC gene): 2 to 64 µg/mL
MIC range ([11]; strains that possess the fusB gene): 4 to 1024 µg/mL
IC50 ([3]; Homo sapiens, HFF-1, 72 h): > 50 µM
MIC ([4]; Staphylococcus aureus, ATCC29213): 0.125 µg/mL (≈ 0.242 µM)
activity against VRE clinical isolates [12]: retained potent activity

CN[C@H](CC(C)C)C(=O)N[C@H]1C(=O)N[C@@H](CC(N)=O)C(=O)N[C@H]2C(=O)N[C@H]3C(=O)N[C@H](C(=O)N[C@H](C(=O)O)c4cc(O)cc(O)c4-c4cc3ccc4O)[C@H](O)c3ccc(c(Cl)c3)Oc3cc2cc(c3O[C@@H]2O[C@H](CO)[C@@H](O)[C@H](O)[C@H]2O[C@H]2C[C@](C)(N)[C@H](O)[C@H](C)O2)Oc2ccc(cc2Cl)[C@H]1O [vancomycin]
MIC [12]: 512 µg/mL (≈ 353 µM)

CC(=O)OC1CC2(C)C(CC(O)C3C4(C)CCC(O)C(C)C4CCC32C)C1=C(CCC=C1CCCCC1)C(=O)O (stereo not shown) [compound 26]
shift in MIC in 50% human serum compared to FA [1]: very similar
resistance frequency relative to FA [2]: only displayed an improvement at 32X the MIC
IC50 ([3]; HFF-1 cells, 72 h): > 50 µM
MIC ([4]; S. aureus ATCC 29213, CLSI): 0.125 µg/mL (≈ 0.225 µM)
antibacterial activity relative to FA [4]: equipotent activity to FA

CC(=O)OC1CC2(C)C(CC(O)C3C4(C)CCC(O)C(C)C4CCC32C)C1=C(CCC=C1CCCC1)C(=O)O (stereo not shown) [FA-CP]
shift in MIC in 50% human serum compared to FA [1]: very similar
fold increase in MIC from wild-type (WT) S. aureus ([13]; highest MIC of colonies generated from FA-CP): 512 fold
highest MIC observed for colonies generated from FA-CP ([13]; resistance mutants generated at 32X the MIC): 64 µg/mL
MIC for FA-CP ([13]; strain FA-CP-32X-1, EF-G H457Y): 32 µg/mL
MIC for FA-CP ([13]; strain FA-CP-32X-2, EF-G H457Y): 64 µg/mL
MIC for FA-CP ([13]; strain FA-CP-32X-3, EF-G H457Y): 64 µg/mL
MIC for FA-CP ([13]; strain FA-CP-32X-4, EF-G H457Y): 32 µg/mL
MIC for FA-CP ([13]; strain FA-CP-32X-5, EF-G H457Y): 64 µg/mL
MIC for FA-CP ([13]; strain FA-CP-32X-6, EF-G H457Y): 64 µg/mL
MIC for FA-CP ([13]; strain FA-CP-32X-7, EF-G H457Y): 64 µg/mL
MIC for FA-CP ([13]; strain FA-CP-32X-8, EF-G H457Y): 64 µg/mL
MIC for FA-CP ([13]; strain FA-CP-32X-9, EF-G H457Y): 32 µg/mL
MIC for FA-CP ([13]; strain FA-CP-32X-10, EF-G D434N): 32 µg/mL
MIC for FA-CP ([13]; strain FA-CP-32X-11, EF-G H457Y): 32 µg/mL
MIC for FA-CP ([13]; strain FA-CP-32X-12, EF-G D434N): 32 µg/mL
MIC for FA-CP ([13]; strain FA-CP-32X-13, EF-G H457Y): 64 µg/mL
MIC for FA-CP ([13]; strain FA-CP-32X-14, EF-G H457Y): 32 µg/mL
MIC for FA-CP ([13]; strain FA-CP-32X-15, EF-G H457Y): 64 µg/mL
MIC for FA-CP ([13]; strain FA-CP-32X-16, EF-G F88L): 64 µg/mL
MIC for FA-CP ([13]; strain FA-CP-32X-17, EF-G F88L): 64 µg/mL
MIC for FA-CP ([13]; strain FA-CP-32X-18, EF-G H457Y): 64 µg/mL
MIC for FA-CP ([13]; strain FA-CP-32X-19, EF-G H457Y): 32 µg/mL
MIC for FA-CP ([13]; strain FA-CP-32X-20, EF-G H457Y): 32 µg/mL
bacterial burden in thigh [6]: reductions in bacterial burden
resistance frequency relative to FA [2]: modest improvement in resistance frequency at 2 and 32X the MIC
MIC ([8]; sensitive strain E. faecium ATCC 19434): 2 µg/mL (≈ 3.68 µM)
MIC [14]: 8 µg/mL (≈ 14.7 µM)
activity against clinical isolates of S. aureus [10]: no cross-resistance with vancomycin and retained potent activity
improvement in activity against FA-resistant strains relative to FA ([15]; 11 FA-resistant strains): 2–8 fold
MIC ([15]; FA-resistant strain FA-4X-A, EF-G T385N): 2 µg/mL (≈ 3.68 µM)
MIC ([15]; FA-resistant strain FA-4X-B, EF-G T385N): 2 µg/mL (≈ 3.68 µM)
MIC ([15]; FA-resistant strain FA-8X-A, EF-G T385N): 2 µg/mL (≈ 3.68 µM)
MIC ([15]; FA-resistant strain FA-8X-B, EF-G R464L): 8 µg/mL (≈ 14.7 µM)
MIC ([15]; FA-resistant strain FA-16X-A, EF-G H457Y): 64 µg/mL (≈ 118 µM)
MIC ([15]; FA-resistant strain FA-32X-A, EF-G F88L): 128 µg/mL (≈ 236 µM)
MIC ([15]; FA-resistant strain FA-32X-B, EF-G P406L): 4 µg/mL (≈ 7.37 µM)
MIC ([15]; FA-resistant strain FA-32X-C, EF-G H457L): 128 µg/mL (≈ 236 µM)
MIC ([15]; FA-resistant strain FA-32X-D, EF-G T436I): 2 µg/mL (≈ 3.68 µM)
MIC ([15]; FA-resistant strain FA-32X-E, EF-G H457N): 128 µg/mL (≈ 236 µM)
MIC ([15]; FA-resistant strain FA-32X-F, EF-G D434N): 32 µg/mL (≈ 59 µM)
IC50 ([3]; HFF-1 cells, 72 h): > 50 µM
MIC ([4]; S. aureus ATCC 29213, CLSI): 0.125 µg/mL (≈ 0.23 µM)
antibacterial activity relative to FA [4]: equipotent activity to FA
activity against VRE clinical isolates [12]: retained potent activity
tolerability in mice, multiple doses ([16]; 50 mg/kg, intraperitoneal injection, once-a-day for 4 days): well tolerated
tolerability in mice, single dose ([16]; single dose of 50 mg/kg, IP): well tolerated

CC(=O)OC1CC2(C)C(CC(O)C3C4(C)CCC(=O)C(C)C4CCC32C)C1=C(CCC=C(C)C)C(=O)O (stereo not shown) [compound 5]
MIC fold worse than FA [4]: 4–8 fold
